697 NFkB inh = lowers PMA/ionomycin-induced NF-kB signal in 697 B cells. AID 435022. inhibition, % at 4 µM. 697 B-cell NF-kB luciferase reporter, 16 h. 0.33% of 330,000 active; in the data active = inhibition above about 35%
NR2E3 ag-1 = NR2E3 (human) agonism. inhibition of corepressor binding, % at 4.78 µM. 0.12% of 320,000 active. GST-NR2E3/biotin-RetCOR TR-FRET, 1536-well. Q9Y5X4;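 active = percent inhibition above the cutoff of mean plus 3 SD of all tested compounds, set per screening campaign, cut at about 20% in these data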
Target sequence (Q9Y5X4 whole entry, looked up): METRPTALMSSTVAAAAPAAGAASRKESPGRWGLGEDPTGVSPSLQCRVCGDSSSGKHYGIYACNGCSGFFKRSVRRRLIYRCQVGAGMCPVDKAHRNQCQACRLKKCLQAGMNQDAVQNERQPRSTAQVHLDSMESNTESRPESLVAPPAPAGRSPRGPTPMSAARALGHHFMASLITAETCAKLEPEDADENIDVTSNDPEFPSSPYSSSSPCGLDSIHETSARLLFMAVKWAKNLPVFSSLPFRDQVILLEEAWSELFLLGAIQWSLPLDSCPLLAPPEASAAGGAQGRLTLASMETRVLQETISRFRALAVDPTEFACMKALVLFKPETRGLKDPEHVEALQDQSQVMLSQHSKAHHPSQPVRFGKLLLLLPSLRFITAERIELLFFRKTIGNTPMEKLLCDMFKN
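Test system: GST-NR2E3 and biotin-RetCOR proteins | Quantity: 1.35 nM GST-tagged NR2E3 final | Medium: Tris pH 7.5 | Also added: 7 nM biotin-RetCOR | Dosing: Compound at 4.8 µM, single dose | Timing: 5 h at 4 °C | Detection: Time-resolved FRET | Read-out basis: Percent inhibition | Benchmarks: Biotin wells as high control, 0.6% DMSO wells as low control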
NR2E3 ag-2 = human photoreceptor-specific nuclear receptor agonism. Q9Y5X4. CHO-S Gal4-NCOR/VP16-NR2E3 two-hybrid, luciferase. inhibition of corepressor binding, % at 3.98 µM. 0.35% of 360,000 active;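 active = inhibition above the mean of all tested compounds plus 3 SD, cut at about 70% in these data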;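 note: higher means lower luciferase signal from less NR2E3 corepressor binding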
FGF22 binding = shifts melting point of recombinant human FGF22; Q9HCT0; recombinant FGF22 thermal shift, SYPRO orange fluorescence; percent of sucrose octasulfate shift, DMSO zero; activity (Tm shift, normalised), % at 9.99 µM; 1.5% of 340,000 active; AID 651658;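 active = mean Tm shift, scaled 0 neutral to 100 positive control, at about 1.3% or above, every replicate too, limit read from the data; inconclusive = no clear call, values can overlap the other calls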
Target sequence (Q9HCT0 whole entry, looked up): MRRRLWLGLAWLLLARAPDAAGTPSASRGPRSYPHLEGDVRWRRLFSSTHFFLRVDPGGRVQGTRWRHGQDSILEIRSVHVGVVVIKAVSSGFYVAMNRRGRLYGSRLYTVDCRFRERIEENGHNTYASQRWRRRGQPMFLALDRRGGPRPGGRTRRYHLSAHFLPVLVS
miR122 inh = miR-122 inhibition in Huh7 cells; Huh7 miR-122 Renilla luciferase sensor, 48 h; neutral wells = 0, positive control = 100; 0.3% of 340,000 active; AID 602342; activation (reporter increase), % at 12.5 µM;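 active = mean replicate activation score at least 90 and every replicate individually at or above 90; inconclusive = only one of the two criteria met; inactive = neither criterion met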;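 note: higher luciferase means less miR-122 activity so hits act as miR-122 inhibitors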
Jurkat NFkB inh = lowers PMA/ionomycin-induced NF-kB signal in Jurkat cells | PMA/ionomycin-induced NF-kB luciferase reporter, luminescence | inhibition, % at 4 µM | 0.53% of 330,000 active; in the data active = inhibition above about 50%
NR2E3 ag confirm = confirmation of human NR2E3 agonists; CHO-S mammalian two-hybrid NR2E3-NCOR, luciferase luminescence; 51% of 2,300 active; AID 624378; inhibition, % at 3.98 µM; shares compounds with NR2E3 ag-2;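 active = average inhibition above a cutoff equal to the mean inhibition of all tested compounds plus one SD, cut at about 70% in these data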
VP16 counter = GAL4-VP16 reporter inhibition in NR2E3 agonist counterscreen; 29% of 2,300 active; shares compounds with NR2E3 ag-2; inhibition, % at 3.98 µM; AID 624379; CHO-S GAL4-VP16 luciferase reporter, luminescence;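 active = mean inhibition above a cutoff equal to the average over all tested compounds plus one standard deviation, cut at about 70% in these data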;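 note: luciferase from a UAS reporter driven by GAL4-VP16 transactivation; higher means less reporter light so more repression of VP16 activity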
A number is an active result; - = inactive; ? = inconclusive; . = no result shown. This is a sample that favours compounds with a hit; in the whole collection about 2.2% have one here.

SMILES | 697 NFkB inh | NR2E3 ag-1 | NR2E3 ag-2 | FGF22 binding | miR122 inh | Jurkat NFkB inh | NR2E3 ag confirm | VP16 counter
C/C(=N\NC(=S)NCCc1ccccc1)c1ccc(C)cc1 | - | - | - | . | - | - | - | -
C[C@H]1CCCCO[C@H](CN(C)Cc2ccc3c(c2)OCO3)[C@@H](C)CN([C@@H](C)CO)C(=O)c2cc(NC(=O)Nc3ccc(F)cc3)ccc2O1 | . | . | . | - | - | . | . | .
Cc1ccc(S(=O)(=O)Nc2ccc3c(c2)C(=O)N([C@H](C)CO)C[C@H](C)[C@H](CN(C)S(=O)(=O)c2c(C)noc2C)O3)cc1 | . | . | . | - | - | . | . | .
O=C(Nc1ccc2c(c1)OCO2)c1cc(Cl)ccn1 | - | - | - | - | - | - | . | .
c1ccc(CN2CCN(c3ncnc4c3[nH]c3ccccc34)CC2)cc1 | - | - | - | . | - | - | . | .
CC(=O)N1CCCCN2[C@H](C1)[C@H](c1ccc(-c3cccc(C)c3)cc1)[C@@H]2CO | . | . | . | - | - | . | . | .
CCCNC(=O)C[C@@H]1CC[C@H]2[C@H](COc3ccc(NC(=O)c4cccc(OC)c4)cc3C(=O)N2C)O1 | . | . | . | - | - | . | . | .
CN1CCN(C(=O)/C(=C/c2ccccc2)c2ccccc2)CC1 | - | - | - | . | . | - | . | .
Cc1cccc(OCCCC(=O)Nc2nc3ccccc3[nH]2)c1 | - | - | - | - | . | - | 72 | -
S=c1[nH]cnc2scc(-c3ccc(Cl)cc3)c12 | - | - | - | - | - | - | - | -
O=C(Cc1ccc(Br)cc1)Nc1ncc([N+](=O)[O-])s1 | - | - | 72 | - | - | - | 97 | -
C[C@@H]1CN([C@@H](C)CO)C(=O)c2cc(NS(=O)(=O)c3cccs3)ccc2O[C@H]1CN(C)C | . | . | . | - | - | . | . | .
C[C@H]1CN([C@@H](C)CO)C(=O)c2cccc(NS(=O)(=O)c3ccc(Cl)cc3)c2O[C@@H]1CN(C)C(=O)Nc1cccc2ccccc12 | . | . | . | - | - | . | . | .
COc1cccc(CNc2nc(NCC3CC3)nc3ccsc23)c1 | . | . | 84 | - | - | . | - | -
CCOc1ccc(NC(=O)NCCCn2c(C)nc3cc(C)c(C)cc32)cc1 | - | - | - | . | . | - | . | .
OC[C@@H]1CN(Cc2ccc(-c3ccccc3)cc2)C[C@H](n2cnc3c(NCc4ccco4)ncnc32)O1 | . | . | - | - | - | . | 75 | -
Cc1nc(NC(=O)c2c(-c3ccccc3Cl)noc2C)sc1C | - | - | 79.0 | - | . | - | 80.0 | -
N#C[C@@H]1[C@H](c2ccccc2-c2ccccc2)[C@@H](CO)N1c1ncc(-c2ccccc2)s1 | . | . | . | - | . | . | . | .
c1ccc(-c2noc(CCC3CCCC3)n2)cc1 | - | - | - | - | - | - | . | .
CNC(=O)C[C@@H]1CC[C@H]2[C@H](COc3ccc(NC(=O)NCc4ccccc4)cc3C(=O)N2C)O1 | . | . | . | - | - | . | . | .
Cc1noc(C)c1S(=O)(=O)Nc1ccc2c(c1)C(=O)N([C@H](C)CO)C[C@H](C)[C@H](CN(C)C(=O)Nc1ccccc1)OCCCC[C@@H](C)O2 | . | . | . | - | - | . | . | .
CCCC(C)Sc1nc2c([nH]1)c(=S)n(C)c(=O)n2C (centres undefined) | . | . | 82 | - | . | . | - | -
COc1ccc(NC(=O)N(C)C[C@@H]2Oc3ccc(NC(=O)C4CCCCC4)cc3CC(=O)N([C@@H](C)CO)C[C@@H]2C)cc1 | . | . | . | - | - | . | . | .
COc1ccc(CN(C)C[C@H]2OCCCC[C@H](C)Oc3ccc(NS(=O)(=O)c4c(C)noc4C)cc3C(=O)N([C@H](C)CO)C[C@H]2C)cc1 | . | . | . | - | - | . | . | .
CC(=O)NC(=C(Cl)Cl)S(=O)(=O)c1ccccc1 | - | - | - | - | . | - | - | -
SMILES | 697 NFkB inh | NR2E3 ag-1 | NR2E3 ag-2 | FGF22 binding | miR122 inh | Jurkat NFkB inh | NR2E3 ag confirm | VP16 counter
Cc1ccn2c(Nc3ccccc3)c(-c3ccccn3)nc2c1 | - | - | - | - | - | - | 91 | -
CC1=[N+](C)c2c(ccc3cccnc23)C1(C)C | . | . | 92 | - | . | . | 99 | 85
Cc1ccn2c(Nc3ccccc3C)c(-c3ccccn3)nc2c1 | - | - | 97 | - | - | - | - | -
CCCNC(=O)NC[C@H]1[C@@H](c2ccc(C3=CCCCC3)cc2)[C@@H](CO)N1C(C)=O | . | . | . | - | - | . | . | .
CCc1c(C)nc2nc(SCc3ccccc3Cl)[nH]n2c1=O | - | - | - | - | - | - | 84 | -
O=S(=O)(/C=C/C=C/S(=O)(=O)c1ccccc1)c1ccccc1 | . | . | 85 | - | - | . | 80 | -
Cc1ccc2c(c1)[nH]c1c(N3CCN(Cc4ccccc4)CC3)ncnc12 | - | - | - | . | - | - | 86 | 74
COc1ccc(S(=O)(=O)Nc2ccc(N3CCOCC3)cc2)cc1 | - | - | - | - | - | - | . | .
CN(C)CC(=O)Nc1ccc2c(c1)[C@H]1C[C@@H](CC(=O)NCc3ccc4c(c3)OCO4)O[C@@H](CO)[C@H]1O2 | . | . | . | - | - | . | . | .
CC1(C(=O)Nc2ccc3[nH]ncc3c2)CCN1C(=O)Cc1ccc(-c2ccccc2)cc1 (centres undefined) | . | . | - | - | - | . | 78 | -
O=C(NCCc1ccccc1)C(=O)NCCC1CCCCN1S(=O)(=O)c1ccccc1 (centres undefined) | - | - | - | - | . | - | . | .
Cc1cc(Nc2cccc(Cl)c2)nc(NCc2ccccc2)n1 | - | - | 93 | - | . | - | 96 | 76
C[C@@H]1CN([C@@H](C)CO)C(=O)Cc2cc(NC(=O)Nc3cccc4ccccc34)ccc2O[C@H]1CN(C)S(=O)(=O)c1cccs1 | . | . | . | - | - | . | . | .
CC(C)(C)c1ccc(CC(=O)N2CCC2(C)C(=O)Nc2ccc3[nH]ncc3c2)cc1 (centres undefined) | . | . | - | - | - | . | - | -
C[C@@H]1CCCCO[C@@H](CN(C)Cc2ccc(C(=O)O)cc2)[C@@H](C)CN([C@H](C)CO)C(=O)c2cc(NC(=O)CCCN(C)C)ccc2O1 | . | . | . | - | - | . | . | .
CCN(CC)S(=O)(=O)c1ccc(NC(=O)Nc2cccc(C(F)(F)F)c2)cc1 | - | - | - | . | - | - | 75 | -
S=C(NC1CCCC1)NN1CCOCC1 | - | - | - | - | . | - | . | .
N=C1SC(c2ccccc2)C(=O)N1c1ncc(Cc2ccccc2Cl)s1 (centres undefined) | - | - | - | . | - | - | - | -
Nc1nc2ccc(Cl)cc2cc1C(=O)NCc1ccc(Oc2ccccc2)cc1 | . | . | 95 | . | . | . | 94 | 82
O=C(NC1CCCC1)c1cc2nc(-c3ccccc3)cc(-c3ccccc3)n2n1 | - | - | - | - | - | - | . | .
CC(C)NC(=O)N(C)C[C@H]1Oc2ccc(NC(=O)Nc3ccc4c(c3)OCO4)cc2CC(=O)N([C@@H](C)CO)C[C@H]1C | . | . | . | - | - | . | . | .
N#Cc1c(-c2ccccc2)nc(SCc2ccc(Cl)cc2)[nH]c1=O | - | - | 72.2 | - | - | - | - | -
Cc1ccc(NC2=C/C(=N/S(=O)(=O)c3cccs3)c3ccccc3C2=O)cc1C | . | - | - | - | - | . | . | .
O=[N+]([O-])c1ccc(N=NN(CCO)CCO)cc1 | - | - | - | - | . | - | . | .
